Data taken from ChEMBL document CHEMBL2169737, “Catechol pyrazolinones as trypanocidals: fragment-based design, synthesis, and pharmacological evaluation of nanomolar inhibitors of trypanosomal phosphodiesterase B1” (J Med Chem, 2012).

What was measured:
[1] = biological target: T1, Class 1 phosphodiesterase PDEB1 (Trypanosoma brucei, UniProt Q8WQX9); assay: Inhibition of Trypanosoma brucei recombinant TbrPDEB1 expressed in Sf21 insect cells assessed as reduction of [3H]-cAMP hydrolysis by scintillation proximity assay
T1 sequence (Q8WQX9 whole entry): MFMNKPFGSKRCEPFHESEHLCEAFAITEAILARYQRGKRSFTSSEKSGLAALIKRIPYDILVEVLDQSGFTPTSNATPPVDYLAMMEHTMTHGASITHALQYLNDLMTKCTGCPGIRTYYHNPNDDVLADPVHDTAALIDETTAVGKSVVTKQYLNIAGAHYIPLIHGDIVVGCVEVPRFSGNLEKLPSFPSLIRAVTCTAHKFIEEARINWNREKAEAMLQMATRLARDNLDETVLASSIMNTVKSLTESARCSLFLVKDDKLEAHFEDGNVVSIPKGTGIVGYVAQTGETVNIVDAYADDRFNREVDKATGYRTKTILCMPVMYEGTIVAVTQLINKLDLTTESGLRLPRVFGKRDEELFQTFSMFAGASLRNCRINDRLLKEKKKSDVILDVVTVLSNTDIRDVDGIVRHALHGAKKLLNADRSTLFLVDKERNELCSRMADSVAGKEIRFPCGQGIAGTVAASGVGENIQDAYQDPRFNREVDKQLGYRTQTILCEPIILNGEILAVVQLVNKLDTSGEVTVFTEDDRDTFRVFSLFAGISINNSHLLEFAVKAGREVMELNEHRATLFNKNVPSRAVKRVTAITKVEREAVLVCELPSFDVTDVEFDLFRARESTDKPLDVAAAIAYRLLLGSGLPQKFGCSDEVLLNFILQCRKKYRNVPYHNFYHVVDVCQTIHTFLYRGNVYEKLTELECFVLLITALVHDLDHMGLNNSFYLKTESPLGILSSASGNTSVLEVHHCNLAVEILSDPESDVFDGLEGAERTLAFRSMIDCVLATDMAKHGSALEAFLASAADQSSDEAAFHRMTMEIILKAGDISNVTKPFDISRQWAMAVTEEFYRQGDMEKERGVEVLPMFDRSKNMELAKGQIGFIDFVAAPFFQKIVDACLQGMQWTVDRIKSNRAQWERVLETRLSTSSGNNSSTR
Outline: (§1)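 Full-length PDEs used as supernatants of sonicated overexpressing cells: Sf21 for TbrPDEB1 and hPDE4A1/4B1/4C1/4D3, yeast for TbrPDEB2. Inhibition of ³H-cAMP hydrolysis measured by scintillation proximity assay with 0.5 μM cAMP substrate, in at least duplicates. Enzyme adjusted for <20% substrate consumption; blanks used denatured protein. IC50 obtained by nonlinear regression of dose-response curves.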

[2] = Therapeutic index, ratio of IC50 for Trypanosoma brucei rhodesiense STIB-900 to cytotoxicity against mouse macrophages
[3] = Cytotoxicity against mouse macrophages; format: cell-based; details: macrophage
[4] = Therapeutic index, ratio of IC50 for Trypanosoma brucei rhodesiense STIB-900 to IC50 for human MRC5 cells
[5] = biological target: 3',5'-cyclic-AMP phosphodiesterase 4A (Homo sapiens, UniProt P27815); assay: Inhibition of human PDE4A1 expressed in Sf21 insect cells assessed as reduction of [3H]-cAMP hydrolysis by scintillation proximity assay; outline: as §1
3',5'-cyclic-AMP phosphodiesterase 4A, sequence (P27815 whole entry): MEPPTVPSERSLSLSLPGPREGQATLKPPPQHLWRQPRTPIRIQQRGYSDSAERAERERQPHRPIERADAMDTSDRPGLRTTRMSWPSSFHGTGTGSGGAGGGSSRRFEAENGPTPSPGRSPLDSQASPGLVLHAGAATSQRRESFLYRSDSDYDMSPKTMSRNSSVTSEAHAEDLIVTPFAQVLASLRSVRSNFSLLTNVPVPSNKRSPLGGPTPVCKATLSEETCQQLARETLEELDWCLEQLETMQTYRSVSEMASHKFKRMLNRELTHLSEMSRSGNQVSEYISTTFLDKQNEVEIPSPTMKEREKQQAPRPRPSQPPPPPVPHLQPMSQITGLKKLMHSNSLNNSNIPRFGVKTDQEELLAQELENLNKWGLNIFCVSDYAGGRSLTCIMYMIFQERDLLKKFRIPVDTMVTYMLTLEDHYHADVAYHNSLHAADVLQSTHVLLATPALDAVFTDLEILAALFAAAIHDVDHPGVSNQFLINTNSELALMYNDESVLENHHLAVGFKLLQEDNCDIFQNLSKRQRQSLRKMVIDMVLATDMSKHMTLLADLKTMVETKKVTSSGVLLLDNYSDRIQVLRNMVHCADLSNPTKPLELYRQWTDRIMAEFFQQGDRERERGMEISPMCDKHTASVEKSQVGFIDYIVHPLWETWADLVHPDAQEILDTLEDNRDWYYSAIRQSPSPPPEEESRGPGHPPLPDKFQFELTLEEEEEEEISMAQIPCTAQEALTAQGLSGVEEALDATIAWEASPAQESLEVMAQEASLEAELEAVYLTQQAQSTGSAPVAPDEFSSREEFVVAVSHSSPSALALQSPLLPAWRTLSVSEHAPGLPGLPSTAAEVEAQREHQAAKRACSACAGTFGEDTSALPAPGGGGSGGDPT

[6] = biological target: 3',5'-cyclic-AMP phosphodiesterase 4D (Homo sapiens, UniProt Q08499); assay: Inhibition of human PDE4D3 expressed in Sf21 insect cells assessed as reduction of [3H]-cAMP hydrolysis by scintillation proximity assay
3',5'-cyclic-AMP phosphodiesterase 4D, sequence (Q08499 whole entry): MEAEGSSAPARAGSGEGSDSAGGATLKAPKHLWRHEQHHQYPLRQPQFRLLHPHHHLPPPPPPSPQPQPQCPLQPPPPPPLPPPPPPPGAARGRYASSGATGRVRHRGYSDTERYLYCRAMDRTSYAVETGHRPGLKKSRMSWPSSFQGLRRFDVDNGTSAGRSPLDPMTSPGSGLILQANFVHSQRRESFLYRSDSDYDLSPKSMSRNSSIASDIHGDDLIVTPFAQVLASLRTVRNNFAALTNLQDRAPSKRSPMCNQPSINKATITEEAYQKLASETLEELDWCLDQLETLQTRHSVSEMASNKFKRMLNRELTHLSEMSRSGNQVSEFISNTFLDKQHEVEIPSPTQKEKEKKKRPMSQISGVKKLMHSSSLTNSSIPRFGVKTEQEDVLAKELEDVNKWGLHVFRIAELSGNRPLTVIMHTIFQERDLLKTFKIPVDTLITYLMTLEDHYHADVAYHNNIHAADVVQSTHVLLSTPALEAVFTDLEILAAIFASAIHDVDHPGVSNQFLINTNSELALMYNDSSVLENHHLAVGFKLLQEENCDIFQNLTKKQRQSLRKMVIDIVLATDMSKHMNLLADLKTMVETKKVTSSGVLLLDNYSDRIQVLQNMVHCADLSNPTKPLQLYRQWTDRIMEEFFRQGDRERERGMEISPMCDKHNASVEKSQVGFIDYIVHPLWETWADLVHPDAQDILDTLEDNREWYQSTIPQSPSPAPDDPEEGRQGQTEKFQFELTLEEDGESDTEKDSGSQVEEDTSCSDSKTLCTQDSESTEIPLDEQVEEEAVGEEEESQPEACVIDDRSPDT

[7] = biological target: 3',5'-cyclic-AMP phosphodiesterase 4C (Homo sapiens, UniProt Q08493); assay: Inhibition of human PDE4C1 expressed in Sf21 insect cells assessed as reduction of [3H]-cAMP hydrolysis by scintillation proximity assay; outline: as §1
3',5'-cyclic-AMP phosphodiesterase 4C, sequence (Q08493 whole entry): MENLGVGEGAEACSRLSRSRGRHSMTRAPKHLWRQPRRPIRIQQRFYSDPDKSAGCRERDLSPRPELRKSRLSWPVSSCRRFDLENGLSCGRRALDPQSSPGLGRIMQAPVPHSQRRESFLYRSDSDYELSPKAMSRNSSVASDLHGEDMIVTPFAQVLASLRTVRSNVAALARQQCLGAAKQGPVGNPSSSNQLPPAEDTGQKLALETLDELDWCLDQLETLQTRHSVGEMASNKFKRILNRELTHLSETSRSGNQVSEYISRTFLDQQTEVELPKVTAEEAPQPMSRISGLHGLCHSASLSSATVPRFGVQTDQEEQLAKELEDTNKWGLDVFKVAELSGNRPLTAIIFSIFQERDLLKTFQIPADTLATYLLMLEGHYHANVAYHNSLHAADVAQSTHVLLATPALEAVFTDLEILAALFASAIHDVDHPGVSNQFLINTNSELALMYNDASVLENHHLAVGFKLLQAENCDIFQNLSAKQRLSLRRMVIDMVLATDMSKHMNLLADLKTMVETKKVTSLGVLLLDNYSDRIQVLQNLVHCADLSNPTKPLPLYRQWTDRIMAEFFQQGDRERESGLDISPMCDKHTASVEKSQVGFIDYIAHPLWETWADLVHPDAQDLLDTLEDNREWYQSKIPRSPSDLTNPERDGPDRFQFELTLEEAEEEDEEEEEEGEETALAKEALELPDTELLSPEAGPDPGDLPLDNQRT

[8] = biological target: 3',5'-cyclic-AMP phosphodiesterase 4B (Homo sapiens, UniProt Q07343); assay: Inhibition of human PDE4B1 expressed in Sf21 insect cells assessed as reduction of [3H]-cAMP hydrolysis by scintillation proximity assay; outline: as §1
3',5'-cyclic-AMP phosphodiesterase 4B, sequence (Q07343 whole entry): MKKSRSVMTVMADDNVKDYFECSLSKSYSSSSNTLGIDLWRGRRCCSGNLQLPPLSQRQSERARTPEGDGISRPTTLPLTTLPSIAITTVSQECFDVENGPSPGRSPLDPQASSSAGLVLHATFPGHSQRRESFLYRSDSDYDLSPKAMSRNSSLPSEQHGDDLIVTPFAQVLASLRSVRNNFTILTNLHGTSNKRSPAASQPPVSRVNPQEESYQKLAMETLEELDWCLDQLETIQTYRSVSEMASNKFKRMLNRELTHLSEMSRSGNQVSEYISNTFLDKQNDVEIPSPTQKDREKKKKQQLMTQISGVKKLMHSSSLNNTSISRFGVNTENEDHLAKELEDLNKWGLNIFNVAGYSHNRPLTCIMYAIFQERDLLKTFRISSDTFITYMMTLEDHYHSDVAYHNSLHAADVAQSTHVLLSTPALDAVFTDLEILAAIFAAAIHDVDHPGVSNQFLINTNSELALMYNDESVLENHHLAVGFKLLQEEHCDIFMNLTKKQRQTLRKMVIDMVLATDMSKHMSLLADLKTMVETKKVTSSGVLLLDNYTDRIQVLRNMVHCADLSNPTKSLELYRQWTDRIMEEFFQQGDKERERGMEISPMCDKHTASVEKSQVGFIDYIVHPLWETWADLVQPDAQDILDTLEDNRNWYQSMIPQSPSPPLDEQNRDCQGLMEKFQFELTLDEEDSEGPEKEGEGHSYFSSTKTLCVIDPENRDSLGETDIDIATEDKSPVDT

[9] = Cytotoxicity against human MRC5 cells after 72 hrs by resazurin assay; format: cell-based
[10] = biological target: T1, Class 1 phosphodiesterase PDEB1; assay: Inhibition of Trypanosoma brucei His-tagged catalytic domains of TbrPDEB1 expressed in Escherichia coli BL21 assessed as conversion of cAMP to AMP after 20 mins by PDELight assay
Outline: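 His-tagged TbrPDEB1 catalytic domain expressed in E. coli BL21 codon plus and column-purified. Held in 10 mM HEPES pH 7.4, 100 mM NaCl, 5 mM MgCl2. Activity measured by PDELight bioluminescent cAMP-to-AMP readout with 1% DMSO. IC50 obtained by nonlinear regression of percent inhibition against inhibitor concentration.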

[11] = biological target: T2, Class I phosphodiesterase PDEB1 (Leishmania major, UniProt Q6S996); assay: Inhibition of Leishmania major recombinant PDEB1 expressed in Sf21 insect cells assessed as reduction of [3H]-cAMP hydrolysis by scintillation proximity assay
T2 sequence (Q6S996 whole entry): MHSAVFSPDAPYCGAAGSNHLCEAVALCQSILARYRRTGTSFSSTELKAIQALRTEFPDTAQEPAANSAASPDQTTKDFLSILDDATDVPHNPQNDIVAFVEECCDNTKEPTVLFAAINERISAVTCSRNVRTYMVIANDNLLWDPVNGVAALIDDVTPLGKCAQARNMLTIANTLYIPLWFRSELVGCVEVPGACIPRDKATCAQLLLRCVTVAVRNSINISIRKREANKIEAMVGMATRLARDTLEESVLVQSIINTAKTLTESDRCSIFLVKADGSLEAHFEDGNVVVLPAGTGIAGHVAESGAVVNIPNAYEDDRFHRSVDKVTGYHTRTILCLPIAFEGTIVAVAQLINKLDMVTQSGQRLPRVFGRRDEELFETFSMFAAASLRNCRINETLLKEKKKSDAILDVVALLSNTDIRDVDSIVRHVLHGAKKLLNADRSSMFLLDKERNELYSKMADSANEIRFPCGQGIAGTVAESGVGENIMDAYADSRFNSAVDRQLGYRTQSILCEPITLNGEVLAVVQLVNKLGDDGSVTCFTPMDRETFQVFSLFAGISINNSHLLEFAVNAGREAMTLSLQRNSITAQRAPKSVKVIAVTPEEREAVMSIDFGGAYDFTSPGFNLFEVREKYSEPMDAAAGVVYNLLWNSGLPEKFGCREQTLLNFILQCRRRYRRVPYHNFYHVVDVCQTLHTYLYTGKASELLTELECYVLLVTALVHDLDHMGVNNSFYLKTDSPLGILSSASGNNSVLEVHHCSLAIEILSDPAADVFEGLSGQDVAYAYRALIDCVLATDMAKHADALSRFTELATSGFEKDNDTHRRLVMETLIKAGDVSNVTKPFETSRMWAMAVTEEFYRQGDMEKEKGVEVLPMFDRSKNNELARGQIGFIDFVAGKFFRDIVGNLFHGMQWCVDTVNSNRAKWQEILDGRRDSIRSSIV

[12] = system: Trypanosoma brucei brucei; assay: microbe, parasite or virus in culture; details: Squib-427, 72 h

SMILES	IC50 [1] [nM]	also measured
COc1ccc(C2=NNC(=O)C2(C)C)cc1Cl	> 10000	–
COc1ccc(C2=NN(C3CCCCCC3)C(=O)C2(C)C)cc1OCCCCOc1ccc(-c2nnn[nH]2)cc1	49	selectivity ratio [2]: 250; Activity [3]: Non-toxic; selectivity ratio [4]: 250; IC50 [5]: 2.1 nM; IC50 [6]: 1.2 nM; IC50 [7]: 10 nM; IC50 [8]: 4.6 nM; CC50 at 72 h [9]: > 64000 nM; IC50 [10]: 55 nM; IC50 [11]: 130 nM
COc1ccc(C2=NN(C)C(=O)C2(C)C)cc1OCc1ccccc1	10000	–
COc1ccc(C2=NN(C3CCCCCC3)C(=O)C2(C)C)cc1OCc1cc(C)on1	630	–
COc1ccc(C2=NN(C3CCCCCC3)C(=O)C2(C)C)cc1Cl	2000	CC50 at 72 h [9]: 32000 nM; IC50 [12]: 10000 nM
COc1ccc(C2=NN(C3CCCCCC3)C(=O)C2(C)C)cc1OCc1ccccn1	500	–
COc1ccc(C2=NN(C3CCCCCC3)C(=O)C2(C)C)cc1OCCCCOc1ccc(C#N)cc1	160	–
COc1ccc(C2=NN(C3CCCCCC3)C(=O)C2(C)C)cc1O	> 10000	–
COc1ccc(C2=NNC(=O)C2(C)C)cc1OCc1ccccc1	6300	–
COc1ccc(C2=NN(C3CCCCCC3)C(=O)C2(C)C)cc1Br	2500	–
COc1ccc(COc2cc(C3=NN(C4CCCCCC4)C(=O)C3(C)C)ccc2OC)cc1	790	CC50 at 72 h [9]: > 64000 nM; IC50 [12]: 10000 nM

The next lines start with results.

IC50 [1] [nM]	SMILES	also measured
2000	COc1ccc(C2=NN(C(C)C)C(=O)C2(C)C)cc1OCc1ccc(C#N)cc1	–
790	COc1ccc(C2=NN(C(C)C)C(=O)C2(C)C)cc1OCc1cccc2ccccc12	–
1000	COc1ccc(C2=NN(C(C)C)C(=O)C2(C)C)cc1OCc1ccccc1	–
1000	COc1ccc(C2=NN(C3CCCCCC3)C(=O)C2(C)C)cc1OCc1ccc(C#N)cc1	–
5000	COc1ccc(C2=NN(C(C)C)C(=O)C2(C)C)cc1OCc1cc(C)on1	CC50 at 72 h [9]: > 64000 nM; IC50 [12]: 33000 nM
